Experimental data published in ChEMBL document CHEMBL1156107, “Synthesis of new alkylaminooxysterols with potent cell differentiating activities: identification of leads for the treatment of cancer and neurodegenerative diseases” (J Med Chem, 2009).
Activity calls are given as the source filed them. No cut-off for these calls is given here.

Tests used:
SK-N-SH [1] = assay: Induction of neurite outgrowth in human SK-N-SH cells at 2 to 5 uM after 48 hrs by crystal violet staining; type: functional, cell-based
P19 [2] = assay: Induction of neurite outgrowth in mouse P19 cells at 2 to 5 uM after 48 hrs by crystal violet staining; type: functional, cell-based
P19 [3] = assay: Cytotoxicity against mouse P19 cells after 3 days by trypan blue exclusion assay; type: functional, cell-based; details: p19
Procedure, shortened: (§1)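 U937 and P19 cells treated with compound. Cell death scored by trypan blue exclusion, with cells scraped, suspended in 0.25% w/v trypan blue in PBS and counted in a Malassez cell. IC50 is the concentration giving 50% cytotoxicity.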

P19 [4] = assay: Induction of dendrite out growth in IL-4/GMCSF-stimulated mouse P19 cells assessed as dendrite length at 100 nM after 48 hrs by light microscopy; type: functional
U-87MG ATCC [5] = assay: Induction of neurite outgrowth in human U87 cells at 2 to 5 uM after 48 hrs by crystal violet staining; type: functional, cell-based
U-937 [6] = assay: Induction of dendrite out growth in IL-4/GMCSF-stimulated human U937 cells assessed as dendrite length at 100 nM after 48 hrs by light microscopy; type: functional
Procedure, shortened: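 U937 cells at 1.1 × 10⁶ cells/mL were primed with 10 ng/mL PMA for 48 h in RPMI with 10% heat-inactivated serum. Adherent cells were then given 100 ng/mL IL-4 plus 100 ng/mL GM-CSF or 100 nM compound for 48 h. Dendrite length scored by light microscopy, from none to over 100 μm with a contact network.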

SH-SY5Y [7] = assay: Induction of neurite outgrowth in human SH-SY5Y cells at 2 to 5 uM after 48 hrs by crystal violet staining; type: functional, cell-based
U-937 [8] = assay: Cytotoxicity against human U937 cells after 3 days by trypan blue exclusion assay; type: functional, cell-based; details: u-937; procedure, shortened: as §1
N2a [9] = assay: Induction of neurite outgrowth in mouse Neuro2a cells at 2 to 5 uM after 48 hrs by crystal violet staining; type: functional, cell-based
U-87MG ATCC [10] = assay: Induction of neurite outgrowth in human U87 cells at 40 to 60 uM after 48 hrs by crystal violet staining; type: functional, cell-based
SH-SY5Y [11] = assay: Induction of neurite outgrowth in human SH-SY5Y cells at 40 to 60 uM after 48 hrs by crystal violet staining; type: functional, cell-based
SK-N-SH [12] = assay: Induction of neurite outgrowth in human SK-N-SH cells at 40 to 60 uM after 48 hrs by crystal violet staining; type: functional, cell-based
N2a [13] = assay: Induction of neurite outgrowth in mouse Neuro2a cells at 40 to 60 uM after 48 hrs by crystal violet staining; type: functional, cell-based
P19 [14] = assay: Induction of neurite outgrowth in mouse P19 cells at 40 to 60 uM after 48 hrs by crystal violet staining; type: functional, cell-based

Row | SMILES | Activity (SK-N-SH [1]) | Activity (P19 [2]) | IC50 (P19 [3]) | Activity (P19 [4]) | Activity (U-87MG ATCC [5]) | Activity (U-937 [6]) | Activity (SH-SY5Y [7]) | IC50 (U-937 [8]) | Activity (N2a [9]) | Activity (U-87MG ATCC [10]) | Activity (SH-SY5Y [11]) | Activity (SK-N-SH [12]) | Activity (N2a [13]) | Activity (P19 [14])
1 | CC1=C(/C=C/C(C)=C/C=C/C(C)=C/C(=O)O)C(C)(C)CCC1 [TRETINOIN] | Active | Active | Not Active | inactive | Active | inactive | Active | Not Active | Active |  |  |  |  | 
2 | CC/C=C\C/C=C\C/C=C\C/C=C\C/C=C\C/C=C\CCC(=O)O |  |  |  |  |  |  |  |  |  | Active | Active | Active | Active | Active
